These results are taken from ChEMBL document CHEMBL1126823, “Benextramine-neuropeptide Y receptor interactions: contribution of the benzylic moieties to [3H]neuropeptide Y displacement activity” (J Med Chem, 1993).

Usually IC50 stands for the midpoint of a concentration-inhibition curve.

Assay [1] in a line: Relative potency of compound at alpha-adrenoceptor to that of benextramine was measured by ability to antagonize the effect of epinephrine on the contractions of the electrically stimulated rat vas deferens. The format is tissue-based.
Assay [2] is filed under the species Rattus norvegicus. The assay can be described thus: Displacement of [3H]NPY from rat brain NPY receptor compared to benextramine. In a few lines: (§1)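 Male Sprague-Dawley rat (250-300 g) brain membrane homogenate (1.2-1.6 mg protein/mL) incubated with 1.0 nM [3H]NPY and analog 10^-3 to 10^-7 M in Krebs-Ringer bicarbonate/50 mM phosphate, 0.1% BSA, 0.05% bacitracin, pH 7.4, 90 min at 25 °C. Nonspecific binding defined with 1 µM NPY. Filtration onto PEI-treated glass-fiber filters, scintillation counting. IC50 from competitive binding isotherm fit.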
In general terms: Displacement assays read how much labelled ligand stays bound in the presence of the test substance.

A short description of assay [3]: Binding affinity against rat NPY receptor by using [3H]NPY as radioligand. In a few lines:
as §1

As to `c1ccc2cc(CNCCCCCCNCCSSCCNCCCCCCNCc3ccc4ccccc4c3)ccc2c1`, the Relative activity was determined as 0.27 in assay [1] and 1.8 in assay [2]. The same compound showed an IC50 in assay [3] of 31.3 µM.

On to `Clc1ccccc1CNCCCCCCNCCSSCCNCCCCCCNCc1ccccc1Cl`, for which the Relative activity in assay [1] came out at 0.44; in assay [2], 0.7. Also, in assay [3], the IC50 amounted to 79.9 µM.

For `Clc1cccc(CNCCCCCCNCCSSCCNCCCCCCNCc2cccc(Cl)c2)c1`, the results for the Relative activity in assay [1] and in assay [2] were 0.46 and 1.2, respectively. In assay [3], this compound came in with an IC50 of 46.7 µM.

With `NCCCCCCNCCSSCCNCCCCCCN`, the Relative activity in assay [1] is 0.27; in assay [2] it was below 0.04. Moreover, the concentration for half-maximal inhibition (IC50) in assay [3] is above 1400 µM.

As for `Clc1ccc(CNCCCCCCNCCSSCCNCCCCCCNCc2ccc(Cl)cc2)cc1`, the Relative activity in assay [1] is 0.5; in assay [2] it was 1.5. In assay [3], this compound registered an IC50 of 37.8 µM.

Take `Oc1cccc(CNCCCCCCNCCSSCCNCCCCCCNCc2cccc(O)c2)c1`: the results for the Relative activity in assay [1] and in assay [2] were 0.24 and 2.8, respectively. This compound yielded an IC50 in assay [3] of 20.3 µM.

On to `c1ccc(CNCCCCCCNCCSSCCNCCCCCCNCc2ccccc2)cc1`, for which the figures for the Relative activity in assay [1] and in assay [2] were 0.9 and 0.3, respectively. For the same compound, the IC50 in assay [3] is 191 µM.

As to `Oc1ccc(CNCCCCCCNCCSSCCNCCCCCCNCc2ccc(O)cc2)cc1`, the figures for the Relative activity in assay [1] and in assay [2] were 0.14 and 0.4, respectively. In assay [3], this compound had an IC50 of 162 µM.

With `COc1ccccc1CNCCCCCCNCCSSCCNCCCCCCNCc1ccccc1OC` [BENEXTRAMINE], the Relative activity in assay [1] and in assay [2] was 1 throughout. For the same compound, the 50% inhibitory concentration (IC50) in assay [3] came out at 57.6 µM.

For the compound `COc1ccc(CNCCCCCCNCCSSCCNCCCCCCNCc2ccc(OC)cc2)cc1`, the Relative activity in assay [1] was determined as 0.81; in assay [2] it was 1.3. In addition, the IC50 in assay [3] turned out to be 44.1 µM.

As to `Oc1ccccc1CNCCCCCCNCCSSCCNCCCCCCNCc1ccccc1O`, the Relative activity in assay [1] worked out at 0.36; in assay [2], 1.1. Further, the concentration for half-maximal inhibition (IC50) in assay [3] came to 50.6 µM.

Consider `COc1cccc(CNCCCCCCNCCSSCCNCCCCCCNCc2cccc(OC)c2)c1`, for which the Relative activity worked out at 0.72 in assay [1] and 2.7 in assay [2]. In assay [3], this compound showed an IC50 of 21.5 µM.
